Screening data (PubChem)
KCNQ1 block = human KCNQ1 channel inhibition | P51787 | CHO-K1 KCNQ1, FluxOR thallium flux fluorescence; stronger effect = higher value | B-score at 10 µM | actives 1.3% (n = 310,000) | AID 2642;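 active = compounds whose thallium flux B-score, printed positive for inhibition, exceeds three library SD while starting fluorescence stays within three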;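 note: channel opened by potassium depolarization with thallium stimulus after 20 min compound exposure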
KCNQ1 act = potentiators or activators of human KCNQ1 potassium channel; CHO-K1 KCNQ1, thallium flux FluxOR fluorescence; stronger effect = higher value; actives 0.35% (n = 310,000); AID 2648; B-score at 10 µM; P51787;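 active = fluorescence ratio B-score, a plate-corrected score, at least three library SD, with initial intensity B-score within 5 SD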
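Assay system: stable KCNQ1 CHO-K1 line; medium: assay buffer, equal DMSO in all wells; timing: 90 min dye loading and 20 min compound exposure, both at room temperature; technique: kinetic FluxOR thallium fluorescence, 10-s 1-Hz baseline, 110-s post-stimulus read; read-out basis: B score of baseline-normalized fluorescence ratio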
KCNK9 block = blocks the human KCNK9 two-pore domain potassium channel. HEK293 KCNK9, FluxOR thallium flux fluorescence; stronger effect = lower value. B-score at 10 µM. actives 1.2% (n = 310,000). Q9NPC2;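 active = ratio B-score over 3 SD below the library mean, with starting fluorescence within 5 SD of its mean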;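 note: negative B-score means less thallium flux so channel inhibition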
Kir21 inh = Kir2.1 (mouse) channel inhibition | HEK293-Kir2.1, FluxOR thallium flux fluorescence; stronger effect = lower value | B-score at 10 µM | AID 1672 | actives 0.85% (n = 310,000) | P35561;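 active = fluorescence ratio B-score at or below minus 3 SD of library scores, with starting-brightness B-score within 2 SD, cut at about -4.2 in these data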;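 note: channel flux triggered by added potassium and thallium sulfate stimulus; B-score of peak minus minimum fluorescence over baseline after thallium stimulus; more negative B-score means stronger Kir2.1 block with less thallium influx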
KCNK3 block = human KCNK3 channel inhibition, primary screen; O14649; CHO-KCNK3 thallium flux, FluxOR fluorescence; stronger effect = lower value; B-score at 10 µM; actives 0.84% (n = 340,000); AID 602410;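 active = B-score under library mean minus 4 SD, starting fluorescence ratio at most library mean plus 5 SD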;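 note: more negative B-score means stronger inhibition of thallium flux through KCNK3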
hERG protect = shields human hERG channel from block by proarrhythmic agents; CHO-hERG, FluxOR thallium flux, dofetilide IC70 present; activation (rescue from dofetilide block), less the hit threshold, % at 10 µM; actives 0.51% (n = 310,000); AID 1511;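 active = activation above the mean of controls blocked by dofetilide plus 5 SD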;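 note: thallium influx through hERG after potassium depolarization seen as dye fluorescence rise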
KCNK9 block conf = human KCNK9 inhibitor confirmation; shares compounds with KCNK9 block; inhibition, % at 10 µM; actives 43% (n = 4,900); HEK293 KCNK9 cells, FluxOR thallium flux fluorescence;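 active = thallium signal inhibited by more than 5 SD of the compound-free buffer control wells, on both duplicate plates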
Kir2-1 spec = tests whether KCNK9 modulators also affect mouse Kir2.1. shares compounds with KCNK9 block. Kir2.1 cells, FluxOR thallium flux fluorescence. inhibition, % at 10 µM. actives 4% (n = 4,900). AID 492993;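 active = thallium signal drop more than 5 SD beyond the mean of the no-compound control wells, seen in both duplicate plates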;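 note: signal is fluorescence rise after thallium addition divided by baseline fluorescence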
HEK293 Tl ctr = non-induced cell nonspecific activity of KCNK9 modulators; actives 40% (n = 4,900); non-induced KCNK9-HEK293, FluxOR thallium flux; shares compounds with KCNK9 block; inhibition, % at 10 µM;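 active = thallium signal drop beyond 5 SD of the untreated control mean, on both duplicate plates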
Of the large screens only hits and unclear results are named; the others gave an inactive call (follow-up assays come after a bar, where shown). In the library only some 3.8% were active in any assay of this set; here they are far more common.

C=CCn1c(C)c(C(C)=O)c(N2CCN(C(c3ccccc3)c3ccccc3)CC2)nc1=S	KCNK9 block -8.1 | KCNK9 block conf 37% | Kir2-1 spec inactive | HEK293 Tl ctr inactive
O=C(NCc1ccccc1)c1onc(CSc2ccccn2)c1C(=O)NCc1ccccc1	none | KCNK9 block conf inactive | Kir2-1 spec inactive | HEK293 Tl ctr inactive
O=[N+]([O-])c1ccc(Cl)c(S(=O)(=O)N2CCCCCC2)c1	KCNK9 block -11 | KCNK9 block conf inactive | Kir2-1 spec inactive | HEK293 Tl ctr 24%
CCNc1nc(OC)nc(SCC(=O)Nc2ccccc2)n1	none
COc1ccc(C)cc1NC(=O)C1CCN(S(=O)(=O)c2ccc3c(c2)C(C)(C)C(=O)N3C)CC1	none
CC1CN(C(=O)CCNS(=O)(=O)c2ccc(Br)cc2)CC(C)O1 (centres undefined)	none
COc1cc(/C=C(\C#N)c2nc3ccccc3o2)ccc1O	none
Cc1cc(Br)ccc1NC(=O)CN(C)C(=O)C1=COCCO1	none (no result: KCNQ1 block, KCNQ1 act, KCNK9 block, Kir21 inh, hERG protect)
CS(=O)(=O)c1ccccc1-c1nnc(NC(=O)c2ccc3ncsc3c2)o1	none
Cc1cccc(/C=N/n2c(COc3ccccc3)n[nH]c2=S)c1	KCNQ1 act 14, KCNK9 block -9 | KCNK9 block conf inactive | Kir2-1 spec inactive | HEK293 Tl ctr inactive
CCNCC(=O)N1c2ccccc2CCc2ccc(NC(=O)OCC)cc21	KCNK9 block -11 | KCNK9 block conf 54% | Kir2-1 spec inactive | HEK293 Tl ctr 34%
c1ccc2c(c1)nc(N1CCCCC1)c1ccccc12	none
CC(C)(C)S(=O)(=O)N1Cc2cc(=O)n(Cc3ccccc3)c(CCO)c2[C@H]1CCO	none (no result: KCNQ1 block, KCNQ1 act, KCNK9 block, Kir21 inh, hERG protect)
C=CCC(=O)N(CC)CC1CCCN(CCc2cccc(F)c2)C1 (centres undefined)	KCNK9 block -9.1 | KCNK9 block conf inactive | Kir2-1 spec inactive | HEK293 Tl ctr inactive
CCC(c1nnnn1Cc1ccco1)N1CCN(c2cc(Cl)ccc2C)CC1 (centres undefined)	KCNK9 block -11 | KCNK9 block conf 54% | Kir2-1 spec inactive | HEK293 Tl ctr 42%
COc1ccc(CN(CCC(c2ccccc2)c2ccco2)C(=O)c2ccco2)cc1 (centres undefined)	KCNK9 block -13 | KCNK9 block conf 50% | Kir2-1 spec inactive | HEK293 Tl ctr 29%
CCOC(=O)C1(C)NC(c2cccc(C)c2)C2C(=O)N(c3ccccc3)C(=O)C21 (centres undefined)	none | KCNK9 block conf inactive | Kir2-1 spec inactive | HEK293 Tl ctr inactive
O=C(Cc1ccc(Cl)cc1)Nc1ccc(N2CCN(C(=O)c3ccco3)CC2)c(Cl)c1	KCNK9 block -9.8 | KCNK9 block conf 30% | Kir2-1 spec 35% | HEK293 Tl ctr inactive
COc1ccc2ccccc2c1CNC(C)c1ccccc1 (centres undefined)	Kir21 inh -5.5 | KCNK9 block conf inactive | Kir2-1 spec inactive | HEK293 Tl ctr inactive
CC1CC(C)CN(S(=O)(=O)c2ccc3c(c2)CC(C)N3C(=O)C2CCC2)C1 (centres undefined)	none | KCNK9 block conf inactive | Kir2-1 spec inactive | HEK293 Tl ctr inactive
Cc1nc2c(ccc3nc(NC(=O)C(c4ccccc4)c4ccccc4)sc32)s1	KCNK9 block -9.8 | KCNK9 block conf inactive | Kir2-1 spec inactive | HEK293 Tl ctr inactive
Cn1c(CCN2CCN(c3ccccn3)CC2)nc2cc(NS(=O)(=O)c3ccc(Cl)cc3)ccc21	none
O=C(CCSCc1ccccc1Cl)NCc1cccs1	hERG protect 5.0 | KCNK9 block conf inactive | Kir2-1 spec inactive | HEK293 Tl ctr inactive
CCN(c1cccc2ccccc12)S(=O)(=O)c1ccc(Cl)nc1	none
CC(C)(Oc1ccc(Cl)cc1)C(=O)Nc1ccc(S(=O)(=O)Nc2ncccn2)cc1	none
